Data taken from ChEMBL document CHEMBL4613285 (ACS Med Chem Lett, 2020).
The source made the active and inactive calls. The calls are words filed in the database; no cut-off is given here.

Experiments:
[1] = Drug concentration in CD-1 mouse brain at 3 mg/kg, iv measured at 60 mins; assay type: ADME, organism-based; conditions: read-out: Ct
Outline: (§1)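 Male CD1 mice (n=2) dosed IV at 3 mg/kg; brain and plasma sampled at 8 and 60 min; values reported as mean ± standard error.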

[2] = Drug concentration in CD-1 mouse plasma at 3 mg/kg, iv measured at 60 mins; assay type: ADME, organism-based; outline: as §1
[3] = Ratio of drug level in brain to plasma in CD-1 mouse at 3 mg/kg, iv measured after 60 mins; assay type: ADME, organism-based; conditions: brain and plasma, read-out: BPR; outline: as §1
[4] = Drug concentration in CD-1 mouse plasma at 3 mg/kg, iv measured at 8 mins; assay type: ADME, organism-based; outline: as §1
Histone deacetylase 1 = Histone deacetylase 1 (Mus musculus, UniProt O09106); assay: Inhibition of HDAC1 in mouse N2A cells; assay type: cell-based
Sequence of Histone deacetylase 1 (O09106 whole entry): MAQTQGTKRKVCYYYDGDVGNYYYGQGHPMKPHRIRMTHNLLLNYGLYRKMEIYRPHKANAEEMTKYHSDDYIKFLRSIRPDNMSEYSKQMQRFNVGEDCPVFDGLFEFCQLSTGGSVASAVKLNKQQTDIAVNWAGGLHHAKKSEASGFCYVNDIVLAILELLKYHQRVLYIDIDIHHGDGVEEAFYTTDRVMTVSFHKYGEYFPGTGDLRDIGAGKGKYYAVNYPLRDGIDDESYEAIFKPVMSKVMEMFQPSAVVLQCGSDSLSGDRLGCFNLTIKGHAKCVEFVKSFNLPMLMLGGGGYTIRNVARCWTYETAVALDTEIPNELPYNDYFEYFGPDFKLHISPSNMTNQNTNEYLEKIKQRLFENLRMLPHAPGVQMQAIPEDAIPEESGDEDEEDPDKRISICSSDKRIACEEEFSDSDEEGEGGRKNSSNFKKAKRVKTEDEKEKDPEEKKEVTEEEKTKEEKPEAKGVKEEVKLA

[5] = biological target: T1, Protein deacetylase HDAC6 (Mus musculus, UniProt Q9Z2V5); assay: Inhibition of HDAC6 in mouse N2A cells assessed as increase in alpha tubulin acetylation; assay type: cell-based
T1 sequence (Q9Z2V5 whole entry): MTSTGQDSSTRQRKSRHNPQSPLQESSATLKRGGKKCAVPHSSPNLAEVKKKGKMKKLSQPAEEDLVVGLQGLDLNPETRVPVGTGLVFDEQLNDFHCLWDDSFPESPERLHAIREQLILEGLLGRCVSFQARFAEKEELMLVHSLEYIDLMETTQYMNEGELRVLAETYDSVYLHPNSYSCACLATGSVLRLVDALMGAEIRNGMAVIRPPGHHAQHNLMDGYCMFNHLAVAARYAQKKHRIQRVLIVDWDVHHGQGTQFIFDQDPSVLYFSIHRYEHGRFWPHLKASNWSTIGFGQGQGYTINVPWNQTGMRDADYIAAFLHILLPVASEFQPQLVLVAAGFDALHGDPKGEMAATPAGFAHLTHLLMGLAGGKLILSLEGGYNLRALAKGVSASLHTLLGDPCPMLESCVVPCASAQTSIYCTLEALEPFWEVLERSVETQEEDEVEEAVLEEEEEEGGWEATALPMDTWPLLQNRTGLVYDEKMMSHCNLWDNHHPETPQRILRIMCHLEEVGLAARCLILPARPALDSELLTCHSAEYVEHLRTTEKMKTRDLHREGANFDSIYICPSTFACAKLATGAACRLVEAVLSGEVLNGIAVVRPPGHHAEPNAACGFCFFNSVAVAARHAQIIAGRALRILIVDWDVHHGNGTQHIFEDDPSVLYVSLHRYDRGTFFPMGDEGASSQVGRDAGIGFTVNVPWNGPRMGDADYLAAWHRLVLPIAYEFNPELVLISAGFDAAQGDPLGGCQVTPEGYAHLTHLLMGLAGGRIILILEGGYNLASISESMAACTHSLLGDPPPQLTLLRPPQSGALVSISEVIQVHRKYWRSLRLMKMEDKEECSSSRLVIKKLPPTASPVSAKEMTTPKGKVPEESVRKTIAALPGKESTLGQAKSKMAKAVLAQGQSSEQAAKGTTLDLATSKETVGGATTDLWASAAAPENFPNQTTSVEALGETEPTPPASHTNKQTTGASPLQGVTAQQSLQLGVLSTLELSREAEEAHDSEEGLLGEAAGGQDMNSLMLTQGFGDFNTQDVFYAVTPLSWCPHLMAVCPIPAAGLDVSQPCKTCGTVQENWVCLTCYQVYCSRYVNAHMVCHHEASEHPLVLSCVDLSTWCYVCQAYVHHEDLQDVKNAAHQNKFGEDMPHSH
Outline: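 N2a cells; α-tubulin acetylation read out; 10-dose EC50 mode, singlet, 3-fold serial dilutions from 100 μM top concentration.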

[6] = biological target: T2, Protein deacetylase HDAC6 (Mus musculus) (UniProt Q9Z2V5); assay: In vivo inhibition of HDAC6 in C57BL/6 mouse cortex assessed as increase in alpha tubulin acetylation at 20 mg/kg, ip administered bid with interval of 4 hrs and measured after 1.5 hrs of last dosage by Western blot analysis; assay type: functional, organism-based
T2 sequence (whole entry): T1 sequence (Q9Z2V5 whole entry)
Outline: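 Adult male C57BL/6 mice got two IP injections of 20 mg/kg, 4 h apart, and were killed 1.5 h after the second. Cortical homogenates were Western blotted (n = 3–4 per group) for acetylated α-tubulin/total tubulin densitometric ratio, normalized to vehicle-treated baseline (100%). Mean and standard deviation are reported; significance versus vehicle at p < 0.05 or p < 0.01.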

[7] = Ratio of drug level in brain to plasma in CD-1 mouse at 3 mg/kg, iv measured after 8 mins; assay type: ADME, organism-based; conditions: brain and plasma, read-out: BPR; outline: as §1
[8] = biological target: T1, Protein deacetylase HDAC6; assay: Inhibition of HDAC6 in mouse N2A cells; assay type: cell-based
Mus musculus = species on record: Mus musculus; assay: Selectivity index, ratio of IC50 for HDAC1 in mouse N2A cells to IC50 for HDAC6 in mouse N2A cells; assay type: cell-based
MDR1 [9] = assay: Efflux ratio of permeability in MDCK-MDR1 cells; assay type: ADME, cell-based, Canis lupus familiaris; conditions: dog
[10] = Drug concentration in CD-1 mouse brain at 3 mg/kg, iv measured at 8 mins; assay type: ADME, organism-based; conditions: read-out: Ct; outline: as §1
[11] = Metabolic stability in mouse Hepatocyte assessed as half life; assay type: ADME, cell-based; conditions: hepatocytes
MDR1 [12] = assay: Efflux ratio of apparent permeability from basolateral to apical over apical to basolateral side in MDCK-MDR1 cells incubated for 2 hrs by LC-MS/MS analysis; conditions: dog
[13] = Initial plasma concentration in CD-1 mouse at 30 mg/kg, po measured at 0 mins; assay type: ADME, organism-based; conditions: read-out: C0
Outline: (§2)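 Plasma PK in male CD1 mice (n=3, mean) after 30 mg/kg oral dosing; formulation 5% DMSO in 10% HP-β-CD in saline, pH adjusted with HCl; C0 and C1h from plasma profile.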

[14] = Oral bioavailability in CD-1 mouse at 30 mg/kg; assay type: ADME, organism-based; conditions: in vivo
[15] = Ratio of drug level in brain to plasma in C57BL/6 mouse at 3 mg/kg, iv measured after 8 mins by LC-MS/MS analysis; conditions: brain and plasma
[16] = Metabolic stability in mouse liver microsomes assessed as half life; assay type: ADME, Microsome
[17] = Free drug concentration in mouse brain at 25 mg/kg measured at 8 mins; assay type: ADME, organism-based; conditions: in vivo
Outline: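 Free brain exposure calculated for 25 mg/kg from brain PK at 8 min and brain homogenate binding.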

[18] = Protein binding in mouse plasma assessed as unbound fraction measured at initial point; assay type: ADME, cell-free
Outline: (§3)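 Unbound plasma level derived from total concentrations predicted for 10 mg/kg IP using IV PK data, corrected by measured mouse plasma protein binding; given at initial point and 1 h.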

[19] = Plasma concentration in CD-1 mouse at 30 mg/kg, po measured at 1 hr; assay type: ADME, organism-based; outline: as §2
[20] = Plasma concentration in CD-1 mouse at 3 mg/kg, iv measured at 1 hr; assay type: ADME, organism-based
Outline: (§4)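 Plasma PK in male CD1 mice (n=3, mean) after 3 mg/kg IV; vehicle 5% DMSO in 10% HP-β-CD in saline, pH adjusted with HCl; C0, C1h and Vss derived from plasma profile.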

[21] = Initial plasma concentration in CD-1 mouse at 3 mg/kg, iv measured at 0 mins; assay type: ADME, organism-based; outline: as §4
[22] = Half life in CD-1 mouse at 3 mg/kg, iv; assay type: ADME, organism-based; conditions: in vivo
[23] = Metabolic stability in mouse plasma assessed as half life; assay type: ADME, cell-free
[24] = Volume of distribution at steady state in CD-1 mouse at 3 mg/kg, iv; assay type: ADME, organism-based; conditions: in vivo; outline: as §4
[25] = AUC in CD-1 mouse at 30 mg/kg, po; assay type: ADME, organism-based; conditions: in vivo
[26] = Protein binding in mouse plasma; assay type: ADME, cell-free; conditions: read-out: PPB (converted)
[27] = Protein binding in mouse brain homogenate; assay type: ADME, tissue-based; conditions: read-out: PB (converted)
[28] = AUC in CD-1 mouse at 3 mg/kg, iv; assay type: ADME, organism-based; conditions: in vivo
[29] = Half life in CD-1 mouse at 30 mg/kg, po; assay type: ADME, organism-based; conditions: in vivo
[30] = Protein binding in mouse plasma assessed as unbound fraction measured at 1 hr; assay type: ADME, cell-free; outline: as §3

Row | concentration at 1 h [1] | concentration at 1 h [2] | Kp at 1 h [3] | concentration at 8 min [4] | IC50 (Histone deacetylase 1) | EC50 [5] | Activity [6] | Kp at 8 min [7] | IC50 [8] | efflux ratio (MDR1 [9]) | concentration at 8 min [10] | SMILES | Ratio IC50 (Mus musculus) | further results
1 | 30.5 ng/g | 6 ng/mL | 5.08 | 345 ng/mL | 6.86 µM | 0.932 µM | Active | 1.03 | 0.0455 µM | 0.51 | 354 ng/g | O=C(NO)c1ccc(Cn2cccn2)cc1 | 150 | –
2 | 17.5 ng/g | 20.3 ng/mL | 0.86 | 274 ng/mL | 8.1 µM | 0.145 µM | – | 0.15 | 0.0044 µM | 9.83 | 40.5 ng/g | CN1CCc2c(c3ccccc3n2Cc2ccc(C(=O)NO)cc2)C1 [TUBASTATIN A] | – | half-life [11]: > 60 min; efflux ratio at 2 h (MDR1 [12]): 9.83; concentration at 0 h [13]: 135 ng/mL; bioavailability [14]: 5.9%; Kp at 8 min [15]: 0.15; half-life [16]: > 60 min; Drug uptake(free) [17]: 0.1 µM; C0(unbound) [18]: 3770 nM; concentration at 1 h [19]: 41.9 ng/mL; concentration at 1 h [20]: 29.7 ng/mL; C0 at 0 h [21]: 1240 ng/mL; t1/2 [22]: 21 min; half-life [23]: 30 min; Vdss [24]: 4.14 L/kg; AUC [25]: 134 ng·h/mL; fraction unbound [26]: 0.34; fraction unbound [27]: 0.094; AUC [28]: 227 ng·h/mL; half-life [29]: 51.6 min; Cp(f) [30]: 90 nM
3 | 7.6 ng/g | 0.8 ng/mL | 9.5 | 152 ng/mL | 5.54 µM | 0.25 µM | Active | 6.21 | 0.0097 µM | 1.05 | 944 ng/g | O=C(NO)c1ccc(CN2CCc3ccc(F)cc32)cc1 | 571 | –
